MrgX1 ag = human MrgX1 receptor agonism, primary screen. hit rate 0.44% among 310,000. AID 588627. MrgX1-HEK293 cells, Fluo-4 calcium fluorescence, agonist mode; active compounds read high. B-score at 10 µM. Q96LB2;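 active means calcium response B-score plate-corrected fluorescence ratio at least 3 library SD, with starting fluorescence B-score inside 5 SD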
Target sequence (Q96LB2 whole entry, looked up): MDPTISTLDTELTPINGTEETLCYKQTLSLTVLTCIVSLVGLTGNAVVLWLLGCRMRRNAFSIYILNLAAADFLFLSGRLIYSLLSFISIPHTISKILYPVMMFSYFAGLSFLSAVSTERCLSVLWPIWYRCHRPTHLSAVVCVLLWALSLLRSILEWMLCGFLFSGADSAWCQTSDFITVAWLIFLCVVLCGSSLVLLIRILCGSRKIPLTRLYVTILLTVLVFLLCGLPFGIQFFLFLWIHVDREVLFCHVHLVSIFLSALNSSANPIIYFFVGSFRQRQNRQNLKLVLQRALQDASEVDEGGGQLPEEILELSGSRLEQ
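Material: MrgX1-expressing HEK293 cells / Dosing: compound as first of three additions / Incubation: overnight seeding, then 1 h dark dye loading / Signal: Fluo-4 NW calcium fluorescence / Evaluation: B-scored fluorescence response ratio / Benchmarks: positive and negative control wells on each plate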
RGS4 inh = human RGS4 inhibition. AID 463165. B-score at 10 µM. HEK293 M3R/RGS4 inducible, Fluo-4 calcium flux; active compounds read high; triggered by carbachol at its EC20. hit rate 0.45% among 310,000;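 active means B-score, a plate-corrected calcium signal, over three deviations above library mean, with baseline fluorescence within five deviations of library mean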;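 further: RGS4 expression induced by doxycycline in cells with stable M3 receptor; B-score is computed from the integrated fluorescence ratio over baseline after carbachol; higher B-score means a larger calcium signal and so more RGS4 inhibition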
Target sequence (P49798 whole entry, looked up): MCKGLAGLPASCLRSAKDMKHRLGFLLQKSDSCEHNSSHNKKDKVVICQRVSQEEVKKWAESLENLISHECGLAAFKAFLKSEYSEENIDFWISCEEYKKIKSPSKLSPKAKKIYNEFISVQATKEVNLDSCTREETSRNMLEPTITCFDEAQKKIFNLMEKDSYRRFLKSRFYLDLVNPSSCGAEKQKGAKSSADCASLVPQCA
MrgX1 allo act = human MrgX1 positive allosteric modulation, primary screen; AID 588675; hit rate 0.63% among 310,000; MrgX1-HEK293, Fluo-4 calcium flux, FDSS; active compounds read high; B-score at 10 µM; Q96LB2;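 active means plate-corrected calcium response at least 3 library SD above typical, normal starting fluorescence, not activating the receptor alone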;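 further: compound read alongside a low EC10 to EC30 dose of BAM8-22 agonist; peak minus trough fluorescence over baseline measured at the second addition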
RGS4 act = RGS4 potentiation or activation | HEK293 M3R/inducible RGS4, carbachol calcium flux Fluo4; active compounds read low | B-score at 10 µM | hit rate 0.92% among 310,000;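 active means B-score of the integrated calcium signal more than 4 SD below the library mean, with starting fluorescence not abnormally high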;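 further: negative B-score means reduced calcium response which marks RGS4 activation or potentiation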
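System: HEK293 FlpIn-TREx cells, stable M3R, doxycycline-inducible RGS4. Timing: overnight RGS4 induction, 30 min dye load 37 °C, 20 min compound RT. Also added: carbachol, ECmax concentration. Measured by: Fluo4 fluorescence kinetic imaging of calcium. Evaluation: integrated calcium ratio converted to B score.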
MrgX1 antagonist = antagonists of human MrgX1 receptor; Q96LB2; MRGX1-HEK293 calcium flux, Fluo-4, BAM8-22 antagonism; active compounds read low; B-score at 10 µM; hit rate 1.3% among 310,000;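 active means calcium-response B-score plate-corrected more than 3 library SD below zero, starting fluorescence within 5 deviations, no agonist response on first addition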;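 further: peak minus trough fluorescence over baseline after final BAM8-22 challenge near maximal dose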
MrgX1 ant reconf = confirmation of human MrgX1 receptor antagonists | shares compounds with MrgX1 antagonist | MrgX1-HEK293, BAM8-22 calcium flux, Fluo-4; active compounds read low | remaining BAM8-22 calcium response % of control (active compounds read low), % at 10 µM | hit rate 19% among 2,300;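 active means remaining agonist calcium response no higher than 100% minus 3 SD of agonist-only control wells, with starting fluorescence near control levels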;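 further: agonist BAM8-22 given at a near maximal EC90 to ECmax level; peak minus minimum fluorescence divided by baseline after agonist addition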
HEK293 Ca flux = counter-screen for MrgX1 antagonists: effect in parental HEK293 cells. shares compounds with MrgX1 antagonist. Fluo-4 calcium fluorescence, FDSS. fluorescence ratio F(max-min)/F0 at 10 µM. hit rate 2% among 4,000;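 active means duplicate-averaged calcium fluorescence ratio at least three times the standard deviation of buffer wells, a nonspecific response in parental cells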
HEK293 Ca counter = counter-screen for MrgX1 allosteric activators: effect in parental HEK293 cells | hit rate 0.4% among 4,000 | AID 624114 | parental HEK293 calcium flux, Fluo-4 fluorescence ratio; active compounds read high | fluorescence ratio F(max-min)/F0 at 10 µM | shares compounds with MrgX1 antagonist;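 active means calcium fluorescence ratio, averaged over duplicates, at least 3 SD of the buffer-well ratio, meaning a nonspecific response in receptor-free cells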;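 further: untransfected parental HEK293 lacking MrgX1 used as counterscreen for MrgX1 allosteric activators; fluorescence change taken during the second addition on a kinetic imager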
HEK293 Ca cntr2 = counter-screen for MrgX1 activators: effect in parental HEK293 cells; Fluo-4 calcium fluorescence (FDSS); active compounds read high; fluorescence ratio F(max-min)/F0 at 10 µM; shares compounds with MrgX1 antagonist; AID 624115; hit rate 8.7% among 4,000;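 active means calcium fluorescence ratio at least three times the spread of buffer wells, meaning a non-specific response in parental cells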
Starred values were filed as active, the others as inactive; i = inactive; nt = not tested or not shown. In the library only some 3.5% were active in any assay of this set; here they are far more common.

SMILES | MrgX1 ag | RGS4 inh | MrgX1 allo act | RGS4 act | MrgX1 antagonist | MrgX1 ant reconf | HEK293 Ca flux | HEK293 Ca counter | HEK293 Ca cntr2
Cc1cccnc1NC(=O)C1CCCN1S(=O)(=O)c1ccc(Cl)cc1 (stereo unspecified) | i | i | i | i | i | nt | nt | nt | nt
CCCNc1c(F)c(F)c2c(C)c3ccccc3nc2c1F | i | i | i | -7.5* | -6* | i | 0.36* | i | 90*
COC(=O)c1ccc(Nc2ncnc3c2cnn3-c2cccc(C)c2)cc1 | i | i | i | i | -4.8* | i | i | i | i
COc1ccc(Nc2nc(N)nc(CSc3nccc(C)n3)n2)cc1 | i | i | i | i | -9.5* | i | i | i | i
O=C(NC(=S)NCCN1CCOCC1)c1ccccc1Cl | i | i | i | i | -4.9* | i | i | i | i
CCOCCCNC(=O)/C(C#N)=C/c1cc(OC)c(O)c([N+](=O)[O-])c1 | i | i | i | i | i | nt | nt | nt | nt
CCC(C)c1ccccc1NC(=O)COC(=O)c1ccc2[nH]c3c(c2c1)CCCC3 (stereo unspecified) | i | i | i | i | -7.4* | i | i | i | i
c1ccc2c(c1)[nH]c1c(N3CCCC3)ncnc12 | i | i | i | i | i | nt | nt | nt | nt
CCOC(=O)CN1C(=O)N[C@@H](c2cccc(C(F)(F)F)c2)[C@@H](C(=O)OC)[C@H]1C | i | i | i | i | -6.1* | i | i | i | i
Cc1nn(C)c(Cl)c1CN1CCN(C2CCCC2)C(CCO)C1 (stereo unspecified) | i | i | i | i | -11* | i | i | i | i
Clc1ccc(-n2nnnc2-c2ccccc2)cc1 | i | nt | i | nt | i | nt | nt | nt | nt
CCn1c2ccccc2c2c3ncc4cccn4c3ccc21 | i | i | i | i | -5.8* | 78%* | i | i | i
O=C(N/N=C/c1ccccc1Br)c1ccc(CSc2cccc3cccnc23)cc1 | i | i | i | i | i | nt | nt | nt | nt
Cc1ccc(CNC(=S)NC2CCC(C(C)(C)C)CC2)cc1 (stereo unspecified) | i | i | i | i | -6.3* | 63%* | i | i | i
OC(C#CCN1CCCCC1)(c1ccccc1)c1ccccc1 | i | i | i | i | i | nt | nt | nt | nt
CCC(C(=O)NCCC1=CCCCC1)n1nc(C)c2c(C)n(-c3ccccc3)nc2c1=O (stereo unspecified) | i | i | i | i | i | nt | nt | nt | nt
Cc1cccc(NC(=O)C2CCCN(S(=O)(=O)c3ccc4[nH]c(=O)ccc4c3)C2)c1 (stereo unspecified) | i | i | i | i | -6.5* | i | i | i | i
CC(CN1CCOCC1)OC(=O)c1ccc2c(c1)OCCO2 (stereo unspecified) | i | i | i | i | i | nt | nt | nt | nt
OC(CCN1CCCCC1)(c1ccccc1)C1CCCCC1 (stereo unspecified) | i | i | i | i | i | nt | nt | nt | nt
Cc1ccc(C)c(NS(=O)(=O)c2ccc3[nH]c(=O)oc3c2)c1 | i | i | i | i | -5.3* | i | i | i | i
COc1ccc(Cl)cc1S(=O)(=O)N1CCCC1 | i | i | i | i | i | nt | nt | nt | nt
Cc1nc2ccccc2c2oc(C(=O)N3CC(C)CC(C)C3)cc12 (stereo unspecified) | i | i | i | i | i | nt | nt | nt | nt
O=C(CNS(=O)(=O)c1cccc2nsnc12)NCc1ccc(Cl)cc1 | i | i | i | i | -7.3* | 61%* | i | i | i
CCc1ccc(OCC(=O)N2CC(C(N)=O)Oc3ccccc32)cc1 (stereo unspecified) | i | i | i | i | i | nt | nt | nt | nt
COc1ccc2c(c1)cc1n2CCN2CCCN=C12 | i | i | i | i | i | nt | nt | nt | nt
SMILES | MrgX1 ag | RGS4 inh | MrgX1 allo act | RGS4 act | MrgX1 antagonist | MrgX1 ant reconf | HEK293 Ca flux | HEK293 Ca counter | HEK293 Ca cntr2
Cc1c2ccccc2nc2ccccc12 | i | i | i | i | i | nt | nt | nt | nt
COCCNC(=O)CN(Cc1ccccc1)S(=O)(=O)c1ccc2nc(C)sc2c1 | i | i | i | i | i | nt | nt | nt | nt
Cc1cc(C)n(-c2nc3ccccc3nc2Nc2ccc(CC(=O)O)cc2)n1 | i | i | i | i | -7.6* | i | i | i | i
O=C(CSc1n[nH]c(=O)n1C1CC1)Nc1cc(Cl)ccc1Oc1ccccc1 | i | i | i | i | -8.4* | i | i | i | i
O=C(Nc1cccc(F)c1)Nc1ccnn1C1CCN(C(=O)c2cscn2)CC1 | i | i | i | i | -7.3* | i | i | i | i
O=C1CC(C(=O)O)(c2ccccc2)c2cccc(F)c21 (stereo unspecified) | i | i | i | i | i | nt | nt | nt | nt
COc1ccccc1NC(=O)CSc1ccc(-c2ccc(-n3ccnc3)cc2)nn1 | i | i | i | i | -5.1* | i | i | i | i
COc1ccc(-c2cn3c(C)c(C(=O)Nc4cccc(C)n4)sc3n2)cc1 | i | i | i | i | -5.3* | 82%* | i | i | i
COC(=O)c1ccc(NCN2C(=O)C3C4CCC(C4)C3C2=O)cc1 (stereo unspecified) | i | i | i | i | -5.6* | i | i | i | i
Cc1cccc(C)c1NC(=O)CNC(=O)C12CC3CC(CC(O)(C3)C1)C2 | i | i | i | i | -4.9* | i | i | i | i
O=C(CN(Cc1ccco1)C(=O)CNS(=O)(=O)c1ccc(F)cc1)NCc1ccco1 | i | i | i | i | i | nt | nt | nt | nt
CCN=C(NCC)SC1CC(=O)N(c2ccccc2)C1=O (stereo unspecified) | i | i | i | i | -8.2* | i | i | i | i
O=C(NCCC1=CCCCC1)c1ccc(F)cc1 | i | i | i | i | -6.2* | i | i | i | i
CSc1ccccc1OCc1cc(C(=O)N2CCC(c3ccncc3)CC2)no1 | i | i | i | i | -6.1* | 80%* | i | i | i
O=C(N1CCCC1)C12CC3CC(CC(Cl)(C3)C1)C2 | i | i | i | i | i | nt | nt | nt | nt

Compound activity as filed in PubChem.
